High-throughput results from PubChem BioAssay.
Efa HMGR inh: blocks class II HMG-CoA reductase of Enterococcus faecalis; purified E. faecalis HMGR, NADPH absorbance 340 nm kinetic; inhibition, % at 10 µM; 0.41% of 190,000 active; AID 1066;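 active = inhibition above a set limit, the median over all tested compounds plus 3 SD, cut at about 9.5% in these data; inconclusive = no clear call, values can overlap the other calls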;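 note: enzyme runs in reverse so mevalonate oxidation gives rising NADPH absorbance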
Runt-CBFb FRET: blocks binding of human RUNX1 Runt domain to CBFb. inhibition, % at 20 µM. Q01196+Q13951. 0.46% of 220,000 active. Cerulean-Runt/Venus-CBFb FRET ratio 530/480, 1 h;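 active = inhibition over about 50% at 20 µM in the single-dose screen, limit read from the data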
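Doses: 20 µM compound in 1% DMSO | Material: Cerulean-labeled Runt domain protein | Amount: Each fluorescent fusion protein 100 nM | Schedule: Two 1 h room-temperature incubations shielded from light | Measured by: FRET fluorescence | Evaluation: Loss of energy transfer signal | Controls: Unlabeled CBFb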
Runt-SMMHC FRET: inhibitors of human RUNX1 Runt domain binding to CBFb-SMMHC; 0.74% of 220,000 active; Q01196+Q13951; Cerulean-Runt/Venus-CBFb-SMMHC FRET ratio 530/480, 1 h; inhibition, % at 20 µM;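 active = mean inhibition across duplicate retests at 20 µM reaching about 50%, limit read from the data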;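 note: inhibitors lower the FRET ratio by blocking Runt binding to CBFb-SMMHC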
Wee1 degr inh: inhibitors of human Wee1 degradation; HeLa Luc-Wee1K328M stability, luciferase luminescence; 100% = proteasome inhibitor MG132 effect; P30291; reporter increase, % at 5 µM; 1.2% of 220,000 active;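 active = activation above the mean of all tested compounds plus 3 SD, set per screening run, cut at about 8.8% in these data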;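 note: cells exposed to compound for 20 h before luminescence read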
Target sequence (P30291 whole entry K328M): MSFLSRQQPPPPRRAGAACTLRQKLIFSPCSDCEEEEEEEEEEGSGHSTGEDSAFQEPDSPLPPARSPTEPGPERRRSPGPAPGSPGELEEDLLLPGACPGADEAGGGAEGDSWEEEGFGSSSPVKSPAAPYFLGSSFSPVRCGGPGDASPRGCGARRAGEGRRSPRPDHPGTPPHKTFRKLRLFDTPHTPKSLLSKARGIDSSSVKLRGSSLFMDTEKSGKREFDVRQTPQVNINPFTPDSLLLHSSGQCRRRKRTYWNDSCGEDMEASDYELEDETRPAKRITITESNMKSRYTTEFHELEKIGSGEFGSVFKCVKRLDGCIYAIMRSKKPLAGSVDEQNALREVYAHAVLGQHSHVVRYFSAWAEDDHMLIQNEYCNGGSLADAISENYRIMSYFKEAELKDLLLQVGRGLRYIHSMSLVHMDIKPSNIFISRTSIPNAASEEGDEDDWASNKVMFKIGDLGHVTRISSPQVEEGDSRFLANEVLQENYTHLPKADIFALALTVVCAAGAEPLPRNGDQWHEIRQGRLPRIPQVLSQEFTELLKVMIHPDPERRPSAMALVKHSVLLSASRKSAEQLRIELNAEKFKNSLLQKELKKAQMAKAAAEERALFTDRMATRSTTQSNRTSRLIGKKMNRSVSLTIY
RanGTP-Impb inh: disruptors of Ran-importin-beta complex formation – biochemical, FRET, CFP-Ran, YFP-importin-beta, homogeneous, primary screen; inhibition, % (concentration not given with the values); 1.1% of 300,000 active; cell-free CFP-Ran/YFP-importin-beta FRET ratio; AID 2216;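 active = more than half of the replicate wells show a fall in the fluorescence ratio signal beyond about 16%, limit read from the data, passing the limit was not always enough; inconclusive = exactly half of the replicate wells pass the set limit; inactive = fewer than half of replicates pass the limit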
PHOSPHO1 inh: inhibitors of human PHOSPHO1 phosphatase; 1.1% of 290,000 active; recombinant PHOSPHO1, absorbance phosphatase assay; inhibition, % at 13.3 µM; in the data active = inhibition above about 60%
A number is an active result; 0 = inactive; ? = inconclusive; - = not tested or not shown. Sampled rows, rich in hits. Any-hit rate of the full collection: about 3.4%.

SMILES	Efa HMGR inh	Runt-CBFb FRET	Runt-SMMHC FRET	Wee1 degr inh	RanGTP-Impb inh	PHOSPHO1 inh
O=[N+]([O-])c1ccc(Sc2n[nH]c(-c3ccccc3)n2)nc1	0	0	0	0	0	83.7
COc1ccc(-c2nc3ccccc3nc2-c2ccccc2)cc1	0	0	0	0	0	0
O=c1[nH]c(Nc2ccccc2)cc2cc(Br)ccc12	-	-	-	-	83	-
Cc1ccc2nc3c(cc(C#N)c(=N)n3CCCN3CCOCC3)c(=O)n2c1	-	-	-	0	-	-
COc1ccc(CCNC(=O)COC(=O)CCC(=O)c2ccc(F)cc2)cc1	0	0	0	11	0	0
S=C1SCN(Cc2ccccn2)CN1Cc1ccco1	0	0	0	0	0	94
COc1ccc2oc(=O)c(C(=O)Nc3ccccc3O)cc2c1	-	0	0	0	0	0
CSc1ccc(C2NC(=O)c3c(sc4c3CCN(C)C4)N2)cc1 (centres undefined)	0	110	64	0	112	0
COc1ccc(NC(=O)C2CCCCN2S(=O)(=O)c2ccc(F)cc2)cc1 (centres undefined)	0	0	0	0	0	0
Cn1c(=N)c(S(=O)(=O)c2ccc(F)cc2)cc2c(=O)n3ccccc3nc21	0	63	80	0	0	0
COCc1ccc(C(=O)N2CCCCC2C(=O)Nc2ccc(-n3nc(C)cc3C)cc2)o1 (centres undefined)	-	-	-	-	0	0
COCn1c(-c2ccc(OC)cc2)nc2ccccc21	0	0	0	9.2	0	0
O=C(COC(=O)COc1ccccc1[N+](=O)[O-])NC1CCCC1	0	0	0	10.1	0	0
CC(C)n1cc(CN2CCCC(CO)(Cc3cccc(Cl)c3)C2)cn1 (centres undefined)	0	0	0	10.3	0	0
COCCNC(=O)/C(C#N)=C/c1ccc(-c2ccc(S(=O)(=O)N3CCOCC3)cc2)o1	0	0	0	0	15.2	0
O=C(Nc1cccc(C(F)(F)F)c1)c1cccc(NS(=O)(=O)c2ccc(O)c(C(=O)O)c2)c1	-	-	-	-	0	0
O=C(NN=C1CCCC1)c1n[nH]c2c1CCC2	0	0	0	10.6	0	0
CCCc1[nH]nc2c1C(c1ccoc1)C(C#N)=C(N)O2 (centres undefined)	0	0	0	0	?	0
CCOC(=O)c1nn(-c2ccccc2F)c(C)c1C(C)=O	9.8	0	0	0	0	0
CCC(=O)Oc1ccc2c(c1)O/C(=C\c1ccco1)C2=O	-	0	81.0	0	0	0
CN1CCc2c(sc(N)c2C(=O)c2ccc(Cl)cc2)C1	-	-	-	-	0	0
Cc1ccc(C)c(NC(=O)CSc2nc(N)c(NC(=O)c3cccs3)c(=O)[nH]2)c1	0	0	0	0	-	0
COc1ccc(C(=O)C[n+]2cccc(C)c2C)cc1[N+](=O)[O-]	0	0	0	10.7	0	0
CC(C)(C)C(=O)Oc1ccc2cc(-c3ccc4ccccc4n3)c(=O)oc2c1	0	0	60	0	28	0
Cc1ccccc1OCC(O)Cn1c(SC(C)C)nc2c1c(=O)[nH]c(=O)n2C (centres undefined)	0	0	0	0	0	91.4
SMILES	Efa HMGR inh	Runt-CBFb FRET	Runt-SMMHC FRET	Wee1 degr inh	RanGTP-Impb inh	PHOSPHO1 inh
COc1ccc(Nc2nccc3c2ncn3C)cc1	-	-	-	-	0	-
N#C[C@H]1[C@H](c2ccccc2)[C@](C#N)(C(=O)c2ccccc2)[C@@H]2C=Cc3ccccc3N21	0	0	0	0	47	0
Cc1ccc(N2C(=O)c3cccc4cccc(c34)C2=O)cc1	0	0	0	0	0	0
Cc1nn(C(=O)Cn2ccc([N+](=O)[O-])n2)c(C)c1Br	0	0	0	0	0	0
Cc1cc(NC(=O)CCC(=O)N(CC(C)C)C(C(=O)NC(C)(C)C)c2ccccc2Cl)no1 (centres undefined)	-	-	-	-	0	0
NNC(=O)CCn1c2ccccc2c2ccccc21	0	0	0	0	0	0
N=C1C(c2nc3ccccc3[nH]2)=C(O)CN1c1ccc(F)cc1	0	0	0	9.7	0	0
Cc1ccc2cc(C#N)c(N3CCN(C(=O)c4cccs4)CC3)nc2c1	-	-	-	-	0	0
Cc1ccc(Nc2cc(C)nc3c(C)cccc23)cc1	-	-	-	-	0	0
O=Cc1ccc(-c2cccc([N+](=O)[O-])c2)o1	-	0	0	10.4	0	0
Cc1ccccc1-c1nnc(NC(=O)c2ccc(N3C(=O)CCC3=O)cc2)s1	0	0	0	0	0	0
Cc1cccc(C(C)C)c1NC(=O)C1CN(S(=O)(=O)c2ccccc2)CCN1S(=O)(=O)c1ccccc1 (centres undefined)	0	0	0	0	?	0
COc1ccc(-c2cc(=O)oc3cc(OCC(=O)Nc4ccc(CCO)cc4)ccc23)cc1	-	-	-	-	0	0
O=c1[nH]c(Nc2ccccc2)cc2ccccc12	0	0	0	0	43	0
CC(=O)Nc1ccc(NC(=O)C(NS(=O)(=O)c2cccc3nsnc23)C(C)C)cc1 (centres undefined)	-	-	-	-	0	0
CC12C(=O)N(CCC(=O)O)C(=O)C1C1C=CC2C1 (centres undefined)	0	0	0	0	?	0
N#Cc1cc2cc3c(cc2nc1SCC(=O)N1CCOCC1)OCCO3	-	-	-	-	0	0
Cc1cccc(-n2cnc3sc(C)c(C)c3c2=O)c1	-	0	0	0	0	0
FC(F)(F)c1cccc(NC(=S)Nc2cccc(NC(=S)Nc3cccc(C(F)(F)F)c3)n2)c1	-	0	0	0	15	0
Cc1cc(C)cc(-n2c(C)cc(/C=N/NC(=O)CN(c3c(C)cccc3C)S(C)(=O)=O)c2C)c1	0	0	0	0	0	0
N#CC1=C(N)Oc2cc(O)c(Cl)cc2C1c1ccccc1F (centres undefined)	-	-	-	-	131	0
COc1ccc(N2CCN(Cc3nc4cc(Cl)ccc4c(=O)[nH]3)CC2)cc1	0	0	0	0	0	0
Cc1cc2oc(=O)cc(CN3CCN(C/C=C/c4ccccc4)CC3)c2cc1O	0	0	0	0	0	0
O=C1/C(=C/c2cccc([N+](=O)[O-])c2)Oc2cc(O)ccc21	-	-	-	-	?	0
CC1(c2ccc(Cl)c(Cl)c2)NC(=S)N2C1NC(=S)N2c1ccccc1 (centres undefined)	0	0	0	0	0	89
SMILES	Efa HMGR inh	Runt-CBFb FRET	Runt-SMMHC FRET	Wee1 degr inh	RanGTP-Impb inh	PHOSPHO1 inh
CC(=O)c1cccc(NC(=O)Cn2nc(-c3ccc(Cl)cc3)ccc2=O)c1	0	0	0	0	0	0
CCOc1ccc(C2C(C(=O)OC)=CN(C(C)c3ccccc3)C=C2C(=O)OC)cc1 (centres undefined)	-	-	-	-	0	0
CC12CCC(c3c(CO)nn(-c4ccccc4)c31)C2(C)C (centres undefined)	0	0	0	10	0	0
CN(Cc1ccc(Cl)cc1Cl)C(=O)CN1C(=O)NC2(CCCC2)C1=O	-	-	-	-	0	-
Cc1cnc(NC(=O)c2ccc(-c3nc4ccccc4s3)o2)s1	0	0	0	0	0	104.8
CC(NC(=O)c1ccc(C(F)(F)F)cc1)C(c1ccccc1)N1CCOCC1 (centres undefined)	0	0	0	0	0	62.9
